Source: ChEMBL document CHEMBL4251703, “Linker Variation and Structure-Activity Relationship Analyses of Carboxylic Acid-based Small Molecule STAT3 Inhibitors” (ACS Med Chem Lett, 2018)
Active and inactive are the calls of the source. The calls are words filed in the database; no cut-off is given here.

Key:
[1] = biological target: Signal transducer and activator of transcription 3 (Mus musculus) (UniProt P42227); experiment: (§1) Inhibition of STAT3 DNA binding activity in mouse NIH/3T3 nuclear extract preincubated for 30 mins followed by [32P]hSIE addition measured after 30 mins by electrophoretic mobility shift assay
Method in brief: (§2)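 STAT3 DNA-binding was measured by EMSA using nuclear extracts of equal total protein from v-Src-transformed fibroblasts containing activated STAT3. Extracts were preincubated for 30 min with 0–100 μM compound, then incubated with radiolabeled hSIE probe.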

[2] = biological target: Signal transducer and activator of transcription 3 (Mus musculus, UniProt P42227); experiment: as §1; method in brief: as §2
[3] = biological target: Signal transducer and activator of transcription 3 (Homo sapiens) (UniProt P40763); experiment: Inhibition of STAT3 in human MDA-MB-231 cells assessed as reduction in p-STAT3(Y705) level at 5 uM after 1 to 24 hrs by immunoblot analysis; assay type: cell-based
[4] = biological target: Signal transducer and activator of transcription 3 (Homo sapiens) (UniProt P40763); experiment: Inhibition of STAT3 in human MDA-MB-468 cells assessed as reduction in p-STAT3(Y705) level at 5 uM after 1 to 24 hrs by immunoblot analysis; assay type: cell-based
[5] = tested on: MDA-MB-231; experiment: Cytotoxicity against human MDA-MB-231 cells harboring active STAT3 assessed as decrease in cell viability up to 10 uM after 72 hrs by CyQuant dye based assay; assay type: functional
Method in brief: (§3)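 Cells were grown in 96-well format and treated once with 0–10 μM compound for 72 h. Viable cells were quantified by CyQuant proliferation assay and plotted as % viability against concentration. Data are mean ± SD of three independent determinations.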

[6] = tested on: MDA-MB-468; experiment: Cytotoxicity against human MDA-MB-468 cells harboring active STAT3 assessed as decrease in cell viability up to 10 uM after 72 hrs by CyQuant dye based assay; assay type: functional; method in brief: as §3
[7] = tested on: MCF7; experiment: Cytotoxicity against human MCF7 cells assessed as decrease in cell viability up to 10 uM after 72 hrs by CyQuant dye based assay; assay type: functional; method in brief: as §3
[8] = Solubility of the compound in simulated intestinal fluid at pH 6.8; assay type: physicochemical
Method in brief: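 Aqueous solubility was determined in pH 7.4 PBS and in pH 6.8 buffered simulated intestinal fluid, reported in μg/mL.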

Sequence of Signal transducer and activator of transcription 3 (P42227 whole entry): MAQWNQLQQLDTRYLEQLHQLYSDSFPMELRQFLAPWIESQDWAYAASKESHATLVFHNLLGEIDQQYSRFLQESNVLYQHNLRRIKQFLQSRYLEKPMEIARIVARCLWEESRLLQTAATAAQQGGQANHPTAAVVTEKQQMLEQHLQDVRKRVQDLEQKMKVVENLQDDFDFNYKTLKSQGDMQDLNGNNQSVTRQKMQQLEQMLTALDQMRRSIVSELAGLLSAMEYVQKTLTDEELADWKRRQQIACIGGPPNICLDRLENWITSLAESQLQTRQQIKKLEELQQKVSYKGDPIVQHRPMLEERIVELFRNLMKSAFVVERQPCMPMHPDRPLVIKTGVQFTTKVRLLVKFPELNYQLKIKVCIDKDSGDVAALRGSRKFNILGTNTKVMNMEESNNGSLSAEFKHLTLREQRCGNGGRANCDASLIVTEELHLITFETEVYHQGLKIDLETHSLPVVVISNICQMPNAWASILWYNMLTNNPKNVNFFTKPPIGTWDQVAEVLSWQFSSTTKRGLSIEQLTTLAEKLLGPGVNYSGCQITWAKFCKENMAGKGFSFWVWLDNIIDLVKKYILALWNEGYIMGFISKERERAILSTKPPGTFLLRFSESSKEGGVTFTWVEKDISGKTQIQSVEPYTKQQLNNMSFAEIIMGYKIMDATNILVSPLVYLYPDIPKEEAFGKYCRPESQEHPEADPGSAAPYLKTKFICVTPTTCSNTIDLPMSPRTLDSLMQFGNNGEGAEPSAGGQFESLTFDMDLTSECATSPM
Sequence of Signal transducer and activator of transcription 3 (Mus musculus) (P42227 whole entry): as above
Sequence of Signal transducer and activator of transcription 3 (Homo sapiens) (P40763 whole entry): as the sequence (P42227 whole entry) above, with D760E counted along it

Compound	inhibition [1]	other results
CN([C@@H](CO)C(=O)N(Cc1ccc(C2CCCCC2)cc1)c1ccc(C(=O)O)c(O)c1)S(=O)(=O)c1c(F)c(F)c(F)c(F)c1F	inactive	
C[C@H](C(=O)N(Cc1ccc(C2CCCCC2)cc1)c1c(F)cc(C(=O)O)cc1F)N(C)S(=O)(=O)c1c(F)c(F)c(F)c(F)c1F	inactive	
CN(CC(=O)N(Cc1ccc(C2CCCCC2)cc1)c1ccc(C(=O)O)c(O)c1)Cc1c(F)c(F)c(F)c(F)c1F	inactive	
Cc1cc(C(=O)O)cc(C)c1N(Cc1ccc(C2CCCCC2)cc1)C(=O)CN(C)S(=O)(=O)c1c(F)c(F)c(F)c(F)c1F	inactive	
CN(CC(=O)N(Cc1ccc(C2CCCCC2)cc1)c1ccc(C(=O)O)c(O)c1)S(=O)(=O)c1cc(F)cc(F)c1F		IC50 [2]: > 26 µM
C[C@@H](C(=O)N(Cc1ccc(C2CCCCC2)cc1)c1ccc(C(=O)NO)c(O)c1)N(C)S(=O)(=O)c1c(F)c(F)c(F)c(F)c1F		IC50 [2]: 6.8 µM
CN([C@H](CN)C(=O)N(Cc1ccc(C2CCCCC2)cc1)c1ccc(C(=O)O)c(O)c1)S(=O)(=O)c1c(F)c(F)c(F)c(F)c1F	Active	
CN([C@@H](CC(=O)O)C(=O)N(Cc1ccc(C2CCCCC2)cc1)c1ccc(C(=O)O)c(O)c1)S(=O)(=O)c1c(F)c(F)c(F)c(F)c1F	inactive	
CC[C@H](C(=O)N(Cc1ccc(C2CCCCC2)cc1)c1ccc(C(=O)O)c(O)c1)N(C)S(=O)(=O)c1c(F)c(F)c(F)c(F)c1F	Active	
O=C(O)c1ccc(N(Cc2ccc(C3CCCCC3)cc2)C(=O)[C@H]2CCCN2S(=O)(=O)c2c(F)c(F)c(F)c(F)c2F)cc1O		p-STAT3(Y705) reduction (qualitative call) [3]: Active; inhibition [4]: Active; Activity [5]: Active; Activity [6]: Active; Activity [7]: inactive
CN(CC(=O)N(Cc1ccc(C2CCCCC2)cc1)c1nc(C(=O)O)co1)S(=O)(=O)c1c(F)c(F)c(F)c(F)c1F	inactive	
CN(CC(=O)N(Cc1ccc(C2CCOCC2)cc1)c1ccc(C(=O)NO)c(O)c1)S(=O)(=O)c1c(F)c(F)c(F)c(F)c1F	inactive	
O=C(O)c1ccc(N(Cc2ccc(C3CCCCC3)cc2)C(=O)[C@H]2CCCN2S(=O)(=O)c2cc(F)cc(F)c2F)cc1O	inactive	
CN(CC(=O)N(Cc1ccc(C2CCCCC2)cc1)c1ccc(C(=O)O)c(O)c1)S(=O)(=O)c1cc(F)cc(F)c1		IC50 [2]: > 26 µM
CN([C@H](CC(=O)O)C(=O)N(Cc1ccc(C2CCCCC2)cc1)c1ccc(C(=O)O)c(O)c1)S(=O)(=O)c1c(F)c(F)c(F)c(F)c1F	Active	
CN(CC(=O)N(Cc1ccc(C2CCCCC2)cc1)c1ccc(C(=O)O)c(Cl)c1)S(=O)(=O)c1c(F)c(F)c(F)c(F)c1F		IC50 [2]: 8.6 to 14.4 µM
CN([C@H](CCO)C(=O)N(Cc1ccc(C2CCCCC2)cc1)c1ccc(C(=O)O)c(O)c1)S(=O)(=O)c1c(F)c(F)c(F)c(F)c1F	Active	
CN(CC(=O)N(Cc1ccc(C2CCCCC2)cc1)c1ccc(C(=O)O)c(O)c1)S(=O)(=O)c1ccc(F)c(F)c1F		IC50 [2]: > 26 µM
CN(CC(=O)N(Cc1ccc(C2CCCCC2)cc1)c1cccc(CC(=O)O)c1)S(=O)(=O)c1c(F)c(F)c(F)c(F)c1F	inactive	
O=C(O)c1ccc(N(Cc2ccc(C3CCCCC3)cc2)C(=O)[C@H]2CCCN2Cc2c(F)c(F)c(F)c(F)c2F)cc1O	inactive	
CN(CC(=O)N(Cc1ccc(C2CCCCC2)cc1)c1ccc(C(=O)O)c(O)c1)S(=O)(=O)c1c(F)cc(F)cc1F		IC50 [2]: > 26 µM
O=C(O)c1ccc(N(Cc2ccc(C3CCCCC3)cc2)C(=O)[C@H]2CCCN2C(=O)c2c(F)c(F)c(F)c(F)c2F)cc1O	inactive	
CN(CC(=O)N(Cc1ccc(C2CCCCC2)cc1)c1ncc(C(=O)O)o1)S(=O)(=O)c1c(F)c(F)c(F)c(F)c1F	inactive	
CN(CC(=O)N(Cc1ccc(C2CCCCC2)nc1)c1ccc(C(=O)O)c(O)c1)S(=O)(=O)c1c(F)c(F)c(F)c(F)c1F	inactive	
CN([C@H](CO)C(=O)N(Cc1ccc(C2CCCCC2)cc1)c1ccc(C(=O)O)c(O)c1)S(=O)(=O)c1c(F)c(F)c(F)c(F)c1F	Active	
CN([C@@H](CN)C(=O)N(Cc1ccc(C2CCCCC2)cc1)c1ccc(C(=O)O)c(O)c1)S(=O)(=O)c1c(F)c(F)c(F)c(F)c1F	inactive	
CN(CC(=O)N(Cc1ccc(C2CCCCCC2)cc1)c1ccc(C(=O)O)cc1)S(=O)(=O)c1c(F)c(F)c(F)c(F)c1F	inactive	
C[C@@H](O)[C@@H](C(=O)N(Cc1ccc(C2CCCCC2)cc1)c1ccc(C(=O)O)c(O)c1)N(C)S(=O)(=O)c1c(F)c(F)c(F)c(F)c1F	inactive	

Compound	inhibition [1]	other results
C[C@H](O)[C@H](C(=O)N(Cc1ccc(C2CCCCC2)cc1)c1ccc(C(=O)O)c(O)c1)N(C)S(=O)(=O)c1c(F)c(F)c(F)c(F)c1F	Active	
CN(CC(=O)N(Cc1ccc(C2CCOCC2)cc1)c1ccc(C(=O)O)c(O)c1)S(=O)(=O)c1c(F)c(F)c(F)c(F)c1F	inactive	
C[C@H](C(=O)N(Cc1ccc(C2CCCCC2)cc1)c1ccc2c(c1)CNC2=O)N(C)S(=O)(=O)c1c(F)c(F)c(F)c(F)c1F	inactive	
CN(CC(=O)N(Cc1ccc(N2CCCCC2)cc1)c1ccc(C(=O)O)cc1)S(=O)(=O)c1c(F)c(F)c(F)c(F)c1F	inactive	
C[C@H](C(=O)N(Cc1ccc(C2CCCCC2)cc1)c1ccc2cn[nH]c2c1)N(C)S(=O)(=O)c1c(F)c(F)c(F)c(F)c1F	inactive	
CC[C@H](C(=O)N(Cc1ccc(C2CCC(F)(F)CC2)cc1)c1ccc(C(=O)O)c(O)c1)N(C)S(=O)(=O)c1c(F)c(F)c(F)c(F)c1F	inactive	
CN([C@@H](CCO)C(=O)N(Cc1ccc(C2CCCCC2)cc1)c1ccc(C(=O)O)c(O)c1)S(=O)(=O)c1c(F)c(F)c(F)c(F)c1F	inactive	
C[C@H](C(=O)N(Cc1ccc(C2CCCCC2)cc1)c1ccc(C(=O)[O-])c(O)c1)N(C)S(=O)(=O)c1c(F)c(F)c(F)c(F)c1F.[Na+]		solubility [8]: 127 µg/mL
CN(CC(=O)N(Cc1ccc(C2CCCCC2)cc1)c1ccc(C(=O)O)c(O)c1)C(=O)c1c(F)c(F)c(F)c(F)c1F	inactive	
CN(CC(=O)N(Cc1ccc(C2CCCCC2)cc1)c1ccc(C(=O)O)c(O)c1)S(=O)(=O)c1cc(F)ccc1F		IC50 [2]: > 26 µM
C[C@H](C(=O)N(Cc1ccc(C2CCCCC2)cc1)c1ccc(C(=O)O)c(F)c1)N(C)S(=O)(=O)c1c(F)c(F)c(F)c(F)c1F	inactive	
O=C(O)c1ccc(N(Cc2ccc(C3CCCCC3)cc2)C(=O)[C@H]2CCCN2S(=O)(=O)c2c(F)c(F)c(F)c(F)c2F)c(F)c1		p-STAT3(Y705) reduction (qualitative call) [3]: Active; inhibition [4]: Active
CN(CC(=O)N(Cc1ccc(C2CCCCC2)cc1)c1ccc(C(=O)O)nc1)S(=O)(=O)c1c(F)c(F)c(F)c(F)c1F	inactive	
CN(CC(=O)N(Cc1ccc(C2CCCCC2)cc1)c1ccc(C(=O)O)c(O)c1)S(=O)(=O)c1cc(C(F)(F)F)cc(C(F)(F)F)c1		IC50 [2]: > 26 µM
CN(CC(=O)N(Cc1ccc(C2CCC(F)(F)CC2)cc1)c1ccc(C(=O)O)c(O)c1)S(=O)(=O)c1c(F)c(F)c(F)c(F)c1F	inactive	
O=C(NO)c1ccc(N(Cc2ccc(C3CCCCC3)cc2)C(=O)[C@H]2CCCN2S(=O)(=O)c2c(F)c(F)c(F)c(F)c2F)cc1O		IC50 [2]: 5.5 µM
CN(CC(=O)N(Cc1ccc(C2CCNCC2)cc1)c1ccc(C(=O)O)c(O)c1)S(=O)(=O)c1c(F)c(F)c(F)c(F)c1F	inactive	
CC[C@@H](C(=O)N(Cc1ccc(C2CCCCC2)cc1)c1ccc(C(=O)O)c(O)c1)N(C)S(=O)(=O)c1c(F)c(F)c(F)c(F)c1F	inactive	
CN([C@H](CO)C(=O)N(Cc1ccc(C2CCCCC2)cc1)c1ccc(C(=O)NO)cc1)S(=O)(=O)c1c(F)c(F)c(F)c(F)c1F	Active	
O=C(O)c1ccc(N(Cc2ccc(C3CCCCC3)cc2)C(=O)[C@H]2CCCN2S(=O)(=O)c2c(F)cc(F)c(F)c2F)cc1O	inactive	
Cc1cc(N(Cc2ccc(C3CCCCC3)cc2)C(=O)CN(C)S(=O)(=O)c2c(F)c(F)c(F)c(F)c2F)ccc1C(=O)O	inactive	
CN(CC(=O)N(Cc1ccc(C2CCCCC2)cc1)c1ccc(C(=O)O)c(O)c1)S(=O)(=O)c1cccnc1		IC50 [2]: > 26 µM
CN(CC(=O)N(Cc1ccc(C2CCCCC2)cc1)c1ccc(C(=O)O)[n+]([O-])c1)S(=O)(=O)c1c(F)c(F)c(F)c(F)c1F	inactive	
CN(CC(=O)N(Cc1ccc(C2CCOCC2)cc1)c1ccc(C(=O)O)cc1)S(=O)(=O)c1c(F)c(F)c(F)c(F)c1F	inactive	
C[C@H](C(=O)N(Cc1ccc(C2CCOCC2)cc1)c1ccc(C(=O)[O-])c(O)c1)N(C)S(=O)(=O)c1c(F)c(F)c(F)c(F)c1F.[Na+]	inactive	
CN(CC(=O)N(Cc1ccc(C2=CCCCCC2)cc1)c1ccc(C(=O)O)cc1)S(=O)(=O)c1c(F)c(F)c(F)c(F)c1F	inactive	
CN([C@H](CO)C(=O)N(Cc1ccc(C2CCCCC2)cc1)c1ccc(C(=O)O)cc1)S(=O)(=O)c1c(F)c(F)c(F)c(F)c1F	Active	
